Key:
Bone [1] = experiment: Biodistribution in Sprague-Dawley rat bone at 1.48 to 2.22 MBq, iv measured at 5 mins by gamma counting analysis; type: ADME, organism-based, Bone element; details: in vivo
Summary of the method: (§1)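 Male Sprague-Dawley rats (250 - 400 g), tail-vein injection of 1.48 - 2.22 MBq radiotracer under 2.5% isoflurane in oxygen; n=4 per time point, euthanized at 5, 30 and 60 min p.i. Brain regions obtained by gross dissection; peripheral tissues collected. Samples weighed, gamma-counted against a diluted-injectate standard; %ID/g calculated.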

Rattus norvegicus [2] = experiment: Biodistribution in Sprague-Dawley rat fat tissue at 1.48 to 2.22 MBq, iv measured at 30 mins by gamma counting analysis; type: ADME, organism-based, Adipose tissue; details: in vivo, 0.5 h; summary of the method: as §1
Bone [3] = experiment: Biodistribution in Sprague-Dawley rat bone at 1.48 to 2.22 MBq, iv measured at 30 mins by gamma counting analysis; type: ADME, organism-based, Bone element; details: in vivo, 0.5 h; summary of the method: as §1
Brain [4] = experiment: Biodistribution in Sprague-Dawley rat brain at 1.48 to 2.22 MBq, iv measured at 30 mins by gamma counting analysis; type: ADME, organism-based; details: in vivo, 0.5 h; summary of the method: as §1
Rattus norvegicus [5] = experiment: Biodistribution in Sprague-Dawley rat fat tissue at 1.48 to 2.22 MBq, iv measured at 60 mins by gamma counting analysis; type: ADME, organism-based, Adipose tissue; details: in vivo, 1 h; summary of the method: as §1
Bone [6] = experiment: Biodistribution in Sprague-Dawley rat bone at 1.48 to 2.22 MBq, iv measured at 60 mins by gamma counting analysis; type: ADME, organism-based, Bone element; details: in vivo, 1 h; summary of the method: as §1
Brain [7] = experiment: Biodistribution in Sprague-Dawley rat brain at 1.48 to 2.22 MBq, iv measured at 60 mins by gamma counting analysis; type: ADME, organism-based; details: in vivo, 1 h; summary of the method: as §1
Striatum = experiment: Biodistribution in Sprague-Dawley rat striatum at 1.48 to 2.22 MBq, iv measured at 30 mins by gamma counting analysis; type: ADME, organism-based; details: in vivo, 0.5 h; summary of the method: as §1
Nucleic Acid [8] = experiment: Ratio of drug level in striatum to cortex in Sprague-Dawley rat at 1.48 to 2.22 MBq, iv measured at 5 to 30 mins by gamma counting analysis; type: ADME, organism-based; details: in vivo
Summary of the method: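 Striatum, cerebellum and cortex obtained by gross dissection from Sprague-Dawley rats (250 - 400 g, n=4 per time point) after tail-vein injection of 1.48 - 2.22 MBq under isoflurane anesthesia. Tissues weighed and gamma-counted with an injectate standard to give %ID/g; ratios taken from striatal versus non-target uptake.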

Nucleic Acid [9] = experiment: Ratio of drug level in striatum to cerebellum in cynomolgus monkey at 185 to 259 MBq, iv measured at 40 mins by micro PET image analysis; type: ADME, organism-based, Macaca fascicularis; details: in vivo
Summary of the method: (§2)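 Adult male cynomolgus macaques (~4–6 kg), three independent PET studies per tracer on a microPET Focus 220. Animals fasted 12 h and anesthetized with ketamine (10 mg/kg) plus glycopyrrolate (0.13 mg/kg) i.m. A 10 min positioning transmission scan and a 45 min attenuation transmission scan were run, then a 3 h dynamic emission scan after venous tracer injection. Regional TACs came from ROIs, expressed as SUV (body weight, injected dose).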

Nucleic Acid [10] = experiment: Ratio of drug level in striatum to occipital in cynomolgus monkey at 185 to 259 MBq, iv measured at 40 mins by micro PET image analysis; type: ADME, organism-based, Macaca fascicularis; details: in vivo; summary of the method: as §2
Nucleic Acid [11] = experiment: Ratio of drug level in striatum to midbrain region in cynomolgus monkey at 185 to 259 MBq, iv measured at 40 mins by micro PET image analysis; type: ADME, organism-based, Macaca fascicularis, Brain; details: in vivo; summary of the method: as §2
Nucleic Acid [12] = experiment: Ratio of drug level in striatum to hippocampus in cynomolgus monkey at 185 to 259 MBq, iv measured at 40 mins by micro PET image analysis; type: ADME, organism-based, Macaca fascicularis; details: in vivo; summary of the method: as §2
[13] = Metabolic stability in cynomolgus monkey plasma assessed as compound remaining at 185 to 259 MBq, iv measured at 2 mins by HPLC analysis; type: ADME, organism-based, Macaca fascicularis; details: read-out: Stability
Summary of the method: (§3)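 Arterial blood (~1.5 mL) drawn at 2, 15, 30, 60 and 90 min p.i. into heparinized syringes, then centrifuged to plasma. Plasma deproteinated with 2 parts ice-cold methanol. Extract run on C-18 HPLC, MeCN/0.1 M ammonium formate pH 4.5, 0.9 mL/min, UV 254 nm. 1-min fractions over 16 min were well-counted and decay-corrected; parent percentage taken from recovered activity.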

[14] = Metabolic stability in cynomolgus monkey plasma assessed as compound remaining at 185 to 259 MBq, iv measured at 30 mins by HPLC analysis; type: ADME, organism-based, Macaca fascicularis; details: read-out: Stability; summary of the method: as §3

- Drug uptake (Bone [1]): 0.182 % ID/g
- Drug uptake (Rattus norvegicus [2]): 0.202 % ID/g
- Drug uptake (Bone [3]): 0.144 % ID/g
- Drug uptake (Brain [4]): 0.129 % ID/g
- Drug uptake (Rattus norvegicus [5]): 0.124 % ID/g
- Drug uptake (Bone [6]): 0.224 % ID/g
- Drug uptake (Brain [7]): 0.149 % ID/g
- Drug uptake (Striatum): Active
- Ratio (Nucleic Acid [8]): > 2
- Ratio (Nucleic Acid [9]): > 3
- Ratio (Nucleic Acid [10]): > 3
- Ratio (Nucleic Acid [11]): > 3
- Ratio (Nucleic Acid [12]): > 3
- remaining at 2 min [13]: 99%
- remaining at 0.5 h [14]: 73%
SMILES: Cn1cc(-c2ccncc2)c(-c2ccc(OCc3nc4ccccc4cc3OCC[18F])cc2)n1

Source: ChEMBL document CHEMBL3627597, “Synthesis of Fluorine-Containing Phosphodiesterase 10A (PDE10A) Inhibitors and the In Vivo Evaluation of F-18 Labeled PDE10A PET Tracers in Rodent and Nonhuman Primate” (J Med Chem, 2015)
